From ChEMBL document CHEMBL1275591, “Cellular pharmacodynamics of the novel biaryloxazolidinone radezolid: studies with infected phagocytic and nonphagocytic cells, using Staphylococcus aureus, Staphylococcus epidermidis, Listeria monocytogenes, and Legionella pneumophila” (Antimicrob Agents Chemother, 2010)
≈ marks a conversion by molar mass, not a printed value.

Legend:
Staphylococcus aureus [1] = assay: Antimicrobial activity against hospital acquired methicillin-resistant Staphylococcus aureus ATCC 33591 after 24 hrs; format: functional; conditions: ATCC 33591, 24 h
Staphylococcus aureus [2] = assay: Antimicrobial activity against hospital acquired methicillin-resistant Staphylococcus aureus SA238 after 24 hrs; format: functional; conditions: SA238, 24 h
Staphylococcus aureus [3] = assay: Antimicrobial activity against Linezolid resistant hospital acquired methicillin-resistant Staphylococcus aureus SA238L after 24 hrs; format: functional
Staphylococcus aureus [4] = assay: Antimicrobial activity against methicillin-resistant, vancomycin intermediate Staphylococcus aureus NRS52 after 24 hrs; format: functional; conditions: NRS52, 24 h
Staphylococcus aureus [5] = assay: Antimicrobial activity against hospital acquired methicillin-resistant, vancomycin resistant Staphylococcus aureus VRS2 after 24 hrs; format: functional; conditions: VRS2, 24 h
[6] = system: Staphylococcus epidermidis; assay: Antimicrobial activity against Staphylococcus epidermidis SA362 after 24 hrs; format: functional; conditions: SA362, 24 h
Listeria monocytogenes [7] = assay: Antimicrobial activity against Listeria monocytogenes EGD after 24 hrs; format: functional
Legionella pneumophila [8] = assay: Antimicrobial activity against Legionella pneumophila ATCC 33153 after 48 hrs; format: functional; conditions: ATCC 33153, 48 h
Legionella pneumophila [9] = assay: Antimicrobial activity against Legionella pneumophila ATCC 33153 infected in THP1 cells after 48hrs; format: functional, organism-based; conditions: ATCC 33153, THP-1, 48 h
Method in brief: (§1)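 Bacteria were phagocytosed by human THP-1 macrophage-like cells, then exposed to a range of drug concentrations for a fixed time: 24 h for S. aureus, S. epidermidis and L. monocytogenes, 48 h for L. pneumophila. Change in CFU versus the initial inoculum was fitted with a sigmoidal curve to give Emin, Emax (relative maximal efficacy), EC50 and static concentration (Cs).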

Staphylococcus aureus [10] = assay: Bacteriostatic activity against Staphylococcus aureus infected in THP1 cells after 24 hrs; format: functional, THP-1; method in brief: as §1
Listeria monocytogenes [11] = assay: Bacteriostatic activity against Listeria monocytogenes EGD infected in THP1 cells after 24 hrs; format: functional, THP-1; method in brief: as §1
Legionella pneumophila [12] = assay: Bacteriostatic activity against Legionella pneumophila ATCC 33153 infected in THP1 cells after 48hrs; format: functional, THP-1; method in brief: as §1
Staphylococcus aureus [13] = assay: Antimicrobial activity against linezolid-susceptible Staphylococcus aureus NRS384 infected in THP1 cells assessed as log reduction in bacterial count after 24 hrs; format: functional, THP-1; method in brief: as §1
Staphylococcus aureus [14] = assay: Antimicrobial activity against linezolid-susceptible Staphylococcus aureus NRS18 infected in THP1 cells assessed as log reduction in bacterial count after 24 hrs; format: functional, THP-1; method in brief: as §1
Staphylococcus aureus [15] = assay: Antimicrobial activity against linezolid-resistant Staphylococcus aureus SA040L infected in THP1 cells assessed as log reduction in bacterial count after 24 hrs; format: functional, THP-1; method in brief: as §1
Staphylococcus aureus [16] = assay: Antimicrobial activity against linezolid-susceptible Staphylococcus aureus ATCC 25923 infected in THP1 cells after 24 hrs; format: functional, organism-based; conditions: ATCC 25923, THP-1, 24 h; method in brief: as §1
Staphylococcus aureus [17] = assay: Antimicrobial activity against linezolid-susceptible Staphylococcus aureus SA238 infected in THP1 cells after 24 hrs; format: functional, organism-based; conditions: SA238, THP-1, 24 h; method in brief: as §1
Staphylococcus aureus [18] = assay: Antimicrobial activity against linezolid-resistant Staphylococcus aureus SA040L infected in THP1 cells after 24 hrs; format: functional, organism-based; conditions: THP-1, 24 h; method in brief: as §1
Staphylococcus aureus [19] = assay: Bacteriostatic activity against linezolid-susceptible Staphylococcus aureus ATCC 33591 infected in THP1 cells after 24 hrs; format: functional, THP-1
Method in brief: (§2)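 Human THP-1 myelomonocytic (macrophage-like) cells infected with S. aureus, then exposed 24 h to a range of antibiotic concentrations. CFU change was measured against the initial inoculum. A sigmoidal dose-response curve was fitted to give Emin, Emax and EC50, and the apparent static concentration (Cs) was taken from the fit.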

Staphylococcus aureus [20] = assay: Bacteriostatic activity against linezolid-susceptible Staphylococcus aureus SA238 infected in THP1 cells after 24 hrs; format: functional, THP-1; method in brief: as §2
Staphylococcus aureus [21] = assay: Bacteriostatic activity against linezolid-resistant Staphylococcus aureus SA040L infected in THP1 cells after 24 hrs; format: functional, THP-1; method in brief: as §2
Staphylococcus aureus [22] = assay: Antimicrobial activity against linezolid-resistant Staphylococcus aureus SA238L infected in HUVEC cells assessed as log reduction in bacterial count after 24 hrs; format: functional
Method in brief: (§3)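 S. aureus was internalized by adherent nonphagocytic cells: Calu-3, HUVEC, keratinocytes on collagen-coated wells, osteoblasts, or rat embryo fibroblasts. Inoculum was 5 × 10^7 to 1 × 10^8 bacteria/ml with 2 h phagocytosis (HUVEC: 2 × 10^6/ml, 1 h). Cells were then exposed to graded drug concentrations for 24 h. CFU change versus the original inoculum was fitted sigmoidally for Emax and Cs.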

Staphylococcus aureus [23] = assay: Antimicrobial activity against linezolid-susceptible Staphylococcus aureus SA238 infected in Calu-3 cells assessed as log reduction in bacterial count after 24 hrs; format: functional; method in brief: as §3
Staphylococcus aureus [24] = assay: Bacteriostatic activity against linezolid-susceptible Staphylococcus aureus SA238 infected in Calu-3 cells after 24 hrs; format: functional
Method in brief: (§4)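 Adherent nonphagocytic cells were infected at 5 × 10^7 to 1 × 10^8 bacteria/ml with 2 h phagocytosis. Cells used: Calu-3 bronchial epithelium grown in uncoated flasks, neonatal foreskin keratinocytes on collagen-coated wells, primary human osteoblasts, and primary rat embryo fibroblasts. Antibiotic was then given over a concentration range for 24 h. Cs came from a sigmoidal fit of CFU change.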

Staphylococcus aureus [25] = assay: Bacteriostatic activity against linezolid-resistant Staphylococcus aureus SA238L infected in Calu-3 cells after 24 hrs; format: functional; method in brief: as §4
Staphylococcus aureus [26] = assay: Antimicrobial activity against linezolid-susceptible Staphylococcus aureus SA238 infected in human epidermal keratinocytes cells assessed as log reduction in bacterial count after 24 hrs; format: functional; method in brief: as §3
Staphylococcus aureus [27] = assay: Antimicrobial activity against linezolid-resistant Staphylococcus aureus SA238L infected in human epidermal keratinocytes cells assessed as log reduction in bacterial count after 24 hrs; format: functional; method in brief: as §3
Staphylococcus aureus [28] = assay: Bacteriostatic activity against linezolid-susceptible Staphylococcus aureus SA238 infected in human epidermal keratinocytes cells after 24 hrs; format: functional; method in brief: as §4
Staphylococcus aureus [29] = assay: Bacteriostatic activity against linezolid-resistant Staphylococcus aureus SA238L infected in human epidermal keratinocytes cells after 24 hrs; format: functional; method in brief: as §4
THP-1 [30] = assay: Ratio of drug level for cellular to extracellular region of Staphylococcus aureus infected human THP-1 cells at 4 mg/liter after 2 hrs; format: ADME, cell-based; conditions: thp-1, 2 h
Method in brief: (§5)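 Cells were exposed to [14C]radezolid for 2 or 24 h. Cell-associated drug in lysates was measured by liquid scintillation counting (detection limit 0.003 mg/liter; linear 0.01–0.78 mg/liter). Content was normalised to cell protein (Lowry). It was converted to apparent cellular concentration at 5 μl per mg protein and expressed relative to the extracellular concentration.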

[31] = Ratio of drug level for cellular to extracellular region of Staphylococcus aureus infected rat fibroblast at 4 mg/liter after 2 hrs; format: ADME, cell-based; method in brief: as §5
[32] = Ratio of drug level for cellular to extracellular region of Staphylococcus aureus infected human osteoblast at 4 mg/liter after 2 hrs; format: ADME, cell-based; method in brief: as §5
THP-1 [33] = assay: Ratio of drug level for cellular to extracellular region of Staphylococcus aureus infected human THP-1 cells at 4 mg/liter after 24 hrs; format: ADME, cell-based; conditions: thp-1, 24 h; method in brief: as §5
HUVEC = assay: Ratio of drug level for cellular to extracellular region of Staphylococcus aureus infected HUVEC cells at 4 mg/liter after 24 hrs; format: ADME, cell-based; conditions: human; method in brief: as §5
[34] = Ratio of drug level for cellular to extracellular region of Staphylococcus aureus infected human Calu3 cells at 4 mg/liter after 24 hrs; format: ADME, cell-based; conditions: calu-3, 24 h; method in brief: as §5
Staphylococcus aureus [35] = assay: Bacteriostatic activity against linezolid-susceptible Staphylococcus aureus SA238 infected in THP1 cells at pH 5.5 after 24 hrs; format: functional, THP-1
Staphylococcus aureus [36] = assay: Bacteriostatic activity against linezolid-susceptible Staphylococcus aureus SA238 after 24 hrs; format: functional
Method in brief: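 Extracellular concentration-response in Mueller-Hinton broth over 24 h. Change in CFU was fitted to a sigmoidal function, and the apparent static concentration (Cs) was derived from the fit.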

CC(=O)NC[C@H]1CN(c2ccc(-c3ccc(CNCc4cnn[nH]4)cc3)c(F)c2)C(=O)O1 [RADEZOLID]
MIC (Staphylococcus aureus [1]): 0.5 µg/mL (≈ 1.14 µM) | MIC (Staphylococcus aureus [2]): 0.5 µg/mL (≈ 1.14 µM) | MIC (Staphylococcus aureus [3]): 2 µg/mL (≈ 4.56 µM) | MIC (Staphylococcus aureus [4]): 2 µg/mL (≈ 4.56 µM) | MIC (Staphylococcus aureus [5]): 2 µg/mL (≈ 4.56 µM) | MIC [6]: 0.25 µg/mL (≈ 0.57 µM) | MIC (Listeria monocytogenes [7]): 0.03 µg/mL (≈ 0.0684 µM) | MIC (Legionella pneumophila [8]): 0.5 µg/mL (≈ 1.14 µM) | EC50 (Legionella pneumophila [9]): 0.47 µg/mL (≈ 1.07 µM) | Activity (Staphylococcus aureus [10]): 0.91 mg/L | Activity (Listeria monocytogenes [11]): 0.43 mg/L | Activity (Legionella pneumophila [12]): 0.36 mg/L | log10cfu (Staphylococcus aureus [13]): -0.61 | log10cfu (Staphylococcus aureus [14]): -1 | log10cfu (Staphylococcus aureus [15]): -0.66 | EC50 (Staphylococcus aureus [16]): 0.24 µg/mL (≈ 0.547 µM) | EC50 (Staphylococcus aureus [17]): 0.16 µg/mL (≈ 0.365 µM) | EC50 (Staphylococcus aureus [18]): 0.14 µg/mL (≈ 0.319 µM) | Activity (Staphylococcus aureus [19]): 0.56 mg/L | Activity (Staphylococcus aureus [20]): 0.56 mg/L | Activity (Staphylococcus aureus [21]): 0.56 mg/L | log10cfu (Staphylococcus aureus [22]): 0.6 | log10cfu (Staphylococcus aureus [23]): 0.6 | Activity (Staphylococcus aureus [24]): 0.6 mg/L | Activity (Staphylococcus aureus [25]): 0.6 mg/L | log10cfu (Staphylococcus aureus [26]): 0.6 | log10cfu (Staphylococcus aureus [27]): 0.6 | Activity (Staphylococcus aureus [28]): 0.6 mg/L | Activity (Staphylococcus aureus [29]): 0.6 mg/L | Ratio (THP-1 [30]): 9.3 | Ratio [31]: 14.4 | Ratio [32]: 9.8 | Ratio (THP-1 [33]): 9.8 | Ratio (HUVEC): 10.5 | Ratio [34]: 8.3 | Activity (Staphylococcus aureus [35]): 0.06 mg/L | Activity (Staphylococcus aureus [36]): 0.52 mg/L
